Test [1] has as its target Sodium-dependent dopamine transporter (Rattus norvegicus) (UniProt P23977). Kind of test: Ratio of reuptake inhibition on DA with respect to binding affinity of DA. It counts as functional.
The target in test [2] is T1, Sodium-dependent dopamine transporter (Rattus norvegicus, UniProt P23977). Briefly: Reuptake inhibition at the dopamine transporter labeled with radioligand [3H]dopamine on synaptosomes obtained from rat caudate. It counts as functional, subcellular, Brain. In a few lines:
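Rat caudate synaptosomes (10% sucrose homogenate, 1000g supernatant). [3H]DA at 5 nM final in Krebs-phosphate buffer pH 7.4 with ascorbic acid and 50 μM pargyline. Incubated 15 min at 25 °C. Nonspecific uptake defined with 1 μM GBR 12909. Filtered over GF/B filters and counted. IC50 reported.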

The target of test [3] is T2, Sodium-dependent serotonin transporter (Rattus norvegicus, UniProt P31652). Kind of test: Binding affinity at the serotonin transporter using [125I]RTI-55 in rat caudate membranes. The test is classed as cell membranes. An outline of the steps:
(§1)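 Triplicate incubation 18–24 h at 4 °C, then filtration over PEI-presoaked GF/B filters. Eight-point inhibition curves (90–10% of control) give the IC50.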

In test [4] the target is T3, Monoamine transporters; serotonin & dopamine (Rattus norvegicus) (UniProt P31652+P23977). Kind of test: Ratio of reuptake inhibition of 5-HT with respect to DA. The test is classed as functional.
Test [5] has as its target T3, Monoamine transporters; serotonin & dopamine (Rattus norvegicus). Kind of test: Ratio of binding affinity on SERT with respect to DA. It counts as protein assay.
In test [6] the target is T1, Sodium-dependent dopamine transporter. Briefly: Binding affinity at the dopamine transporter using [125I]RTI-55 in rat caudate membranes. It counts as cell membranes. An outline of the steps:
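[125I]RTI-55 at 0.01 nM (SA 2200 Ci/mmol). […] Incubated in triplicate 18–24 h at 4 °C to equilibrium. Filtered over PEI-presoaked GF/B filters. Eight-point inhibition curves spanning 90% to 10% of control. IC50 reported.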

Test [7] has the same target. Kind of test: Binding affinity was determined at the dopamine transporter labeled with radioligand [125 I] RTI-55. In a few lines:
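Incubated in triplicate 18–24 h at 4 °C to equilibrium. Filtered over PEI-presoaked GF/B filters. Eight-point inhibition curves spanning 90% to 10% of control. IC50 reported.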

Test [8] concerns the target T2, Sodium-dependent serotonin transporter. Kind of test: Binding affinity was determined at the Serotonin transporter labeled with radioligand [125 I] RTI-55. In a few lines: as §1

Molecules are shown by their SMILES. pIC50: −log10 of the molar value.

T3 sequence (P23977 whole entry, looked up): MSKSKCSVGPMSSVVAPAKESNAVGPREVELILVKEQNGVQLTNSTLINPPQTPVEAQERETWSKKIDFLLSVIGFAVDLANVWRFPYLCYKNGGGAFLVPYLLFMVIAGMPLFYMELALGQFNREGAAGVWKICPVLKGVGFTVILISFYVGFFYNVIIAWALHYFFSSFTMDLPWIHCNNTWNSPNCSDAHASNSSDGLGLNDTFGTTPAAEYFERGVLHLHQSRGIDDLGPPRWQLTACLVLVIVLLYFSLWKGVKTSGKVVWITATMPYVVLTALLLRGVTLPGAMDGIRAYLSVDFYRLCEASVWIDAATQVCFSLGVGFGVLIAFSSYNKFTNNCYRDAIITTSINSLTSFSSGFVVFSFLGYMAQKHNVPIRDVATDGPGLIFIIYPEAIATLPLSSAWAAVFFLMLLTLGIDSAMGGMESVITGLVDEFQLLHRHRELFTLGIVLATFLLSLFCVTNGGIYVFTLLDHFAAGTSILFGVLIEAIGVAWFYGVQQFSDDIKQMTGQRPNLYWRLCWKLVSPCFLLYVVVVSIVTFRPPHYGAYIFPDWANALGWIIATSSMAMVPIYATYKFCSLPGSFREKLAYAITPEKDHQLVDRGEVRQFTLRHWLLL
T3 sequence (P31652 whole entry, looked up): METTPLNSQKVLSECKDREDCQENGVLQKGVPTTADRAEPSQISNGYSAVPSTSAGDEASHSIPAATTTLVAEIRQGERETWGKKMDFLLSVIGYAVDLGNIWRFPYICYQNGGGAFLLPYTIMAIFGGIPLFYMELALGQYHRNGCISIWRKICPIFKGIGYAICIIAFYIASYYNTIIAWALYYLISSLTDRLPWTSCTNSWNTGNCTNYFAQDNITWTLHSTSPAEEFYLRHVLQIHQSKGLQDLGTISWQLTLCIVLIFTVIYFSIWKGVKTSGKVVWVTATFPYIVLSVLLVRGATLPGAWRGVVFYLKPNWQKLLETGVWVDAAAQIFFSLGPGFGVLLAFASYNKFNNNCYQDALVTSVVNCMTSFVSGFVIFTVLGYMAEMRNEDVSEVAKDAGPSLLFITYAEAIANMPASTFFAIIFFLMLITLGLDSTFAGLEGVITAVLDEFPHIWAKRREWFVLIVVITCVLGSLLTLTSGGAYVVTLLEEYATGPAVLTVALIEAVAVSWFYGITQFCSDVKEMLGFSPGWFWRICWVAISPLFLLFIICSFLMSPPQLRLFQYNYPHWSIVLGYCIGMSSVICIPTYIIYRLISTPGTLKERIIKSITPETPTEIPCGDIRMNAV
T1 sequence (P23977 whole entry): as the sequence (P23977 whole entry, looked up) above
Sodium-dependent dopamine transporter (Rattus norvegicus), sequence (P23977 whole entry): as the sequence (P23977 whole entry, looked up) above
T2 sequence (P31652 whole entry): as the sequence (P31652 whole entry, looked up) above

For the compound `c1ccc(C(OCCN2CCN(Cc3cnc4ccccc4c3)CC2)c2ccccc2)cc1`, the Ratio in test [1] was 1.5; in test [4] it was 27; in test [5] it was 16. Besides, the pIC50 was 6.95 in test [2], 5.94 in test [3] and 7.14 in test [6].
Consider `Fc1ccc(C(OCCN2CCN(Cc3cccc4ccccc34)CC2)c2ccc(F)cc2)cc1`, for which the Ratio in test [1] was 10.1; in test [4], below 1; in test [5], 8. Also, the figures for the pIC50 in test [2], in test [3] and in test [6] were 6.51, 6.61 and 7.51, respectively.
Take `Fc1ccc(C(OCCN2CCN(Cc3cnc4ccccc4c3)CC2)c2ccc(F)cc2)cc1`: the Ratio in test [1] was determined as 4.6; in test [4], 12; in test [5], 30. Besides, the results for the pIC50 in test [2], in test [3] and in test [6] were 7.13, 6.31 and 7.80, respectively.
On to `Fc1ccc(C(OCCN2CCN(Cc3ccc4ccccc4c3)CC2)c2ccc(F)cc2)cc1`, for which the results for the Ratio in test [1], in test [4] and in test [5] were 3.8, 20 and 39, respectively. Further, the pIC50 in test [2] is 7.52; in test [3], 6.51; in test [6] it was 8.10.
`c1ccc(C(OCCN2CCN(CCCc3cccs3)CC2)c2ccccc2)cc1`: the results for the Ratio in test [1], in test [4] and in test [5] were 1.9, 205 and 162, respectively. The pIC50 in test [2] was 8.01; in test [3], 6.07; in test [6], 8.28.
Regarding `c1ccc(C(OCCN2CCN(Cc3cc4ccccc4s3)CC2)c2ccccc2)cc1`, the Ratio in test [1] was 1.1; in test [4], 184; in test [5], 131. Besides, the pIC50 was 7.72 in test [2], 5.62 in test [3] and 7.74 in test [6].
With `c1ccc(C(OCCN2CCN(Cc3nc4ccccc4[nH]3)CC2)c2ccccc2)cc1`, the Ratio worked out at 0.8 in test [1], 110 in test [4] and 41 in test [5]. In addition, the pIC50 is 7.43 in test [2], 5.72 in test [3] and 7.34 in test [6].
As to `c1ccc(C(OCCN2CCN(CCCc3nc4ccccc4[nH]3)CC2)c2ccccc2)cc1`, the Ratio was found to be 0.7 in test [1], 39 in test [4] and 13 in test [5]. Further, the pIC50 in test [2] is 7.77; in test [3] it was 6.51; in test [6], 7.64.
On to `Fc1ccc(C(OCCN2CCN(CCCc3cccs3)CC2)c2ccc(F)cc2)cc1`, for which the figures for the Ratio in test [1], in test [4] and in test [5] were 1.8, 55 and 32, respectively. Also, the pIC50 was 8.21 in test [2], 8.48 in test [7] and 6.98 in test [8].
In the case of `Fc1ccc(C(OCCN2CCN(C/C=C/c3cccs3)CC2)c2ccc(F)cc2)cc1`, the figures for the Ratio in test [1], in test [4] and in test [5] were 5.9, 29 and 40, respectively. The pIC50 was 7.89 in test [2], 8.66 in test [7] and 7.06 in test [8].
For `c1ccc(C(OCCN2CCN(Cc3cccc4ccccc34)CC2)c2ccccc2)cc1`, the Ratio in test [1] was 3.6; in test [4] it was below 1; in test [5] it was 3. The pIC50 in test [2] is 6.39; in test [3], 6.47; in test [6], 6.94.
For the compound `c1ccc(C(OCCN2CCN(Cc3ccc4ncccc4c3)CC2)c2ccccc2)cc1`, the Ratio came out at 0.7 in test [1], 12 in test [4] and 4 in test [5]. Also, the pIC50 in test [2] was 6.85; in test [3] it was 6.07; in test [6], 6.72.
With `Fc1ccc(C(OCCN2CCN(Cc3ccc4ccccc4n3)CC2)c2ccc(F)cc2)cc1`, the Ratio in test [1] is 1.9; in test [4], 3; in test [5] it was below 1. Further, the pIC50 in test [2] is 6.97; in test [3], 7.29; in test [6] it was 7.25.
For the compound `c1ccc(C(OCCN2CCN(CCCc3cccnc3)CC2)c2ccccc2)cc1`, the results for the Ratio in test [1], in test [4] and in test [5] were 0.9, 53 and 31, respectively. The pIC50 in test [2] is 7.15; in test [3], 5.62; in test [6], 7.11.
Take `Fc1ccc(C(OCCN2CCN(C/C=C/c3ccco3)CC2)c2ccc(F)cc2)cc1`: the Ratio was 4 in test [1], 61 in test [4] and 62 in test [5]. Also, the pIC50 in test [2] is 8.14; in test [8], 6.96.
Consider `Fc1ccc(C(OCCN2CCN(Cc3cc4ccccc4s3)CC2)c2ccc(F)cc2)cc1`, for which the values for the Ratio in test [1], in test [4] and in test [5] were 8.3, 36 and 121, respectively. For the same compound, the pIC50 was 7.47 in test [2], 6.31 in test [3] and 8.39 in test [6].
Consider `Fc1ccc(C(OCCN2CCN(CCCc3nc4ccccc4[nH]3)CC2)c2ccc(F)cc2)cc1`, for which the Ratio in test [1] came to 3.2; in test [4], 9; in test [5], 11. The pIC50 in test [2] is 8.09; in test [3], 7.55; in test [6], 8.60.
As for `c1ccc(C(OCCN2CCN(Cc3ccc4ccccc4n3)CC2)c2ccccc2)cc1`, the values for the Ratio in test [1], in test [4] and in test [5] were 1, 21 and 10, respectively. Further, the pIC50 was 6.72 in test [2], 5.70 in test [3] and 6.70 in test [6].
In the case of `Fc1ccc(C(OCCN2CCN(Cc3ccc4ncccc4c3)CC2)c2ccc(F)cc2)cc1`, the Ratio in test [1] was found to be 1.2; in test [5], 9. In addition, the pIC50 in test [3] is 6.26; in test [6], 7.21.
On to `C(=C\c1cccs1)/CN1CCN(CCOC(c2ccccc2)c2ccccc2)CC1`, for which the Ratio was determined as 1.6 in test [1], 200 in test [4] and 184 in test [5]. In addition, the pIC50 in test [2] is 8.00; in test [3], 5.93; in test [6] it was 8.19.
For the compound `c1ccc(C(OCCN2CCN(CCCc3ccco3)CC2)c2ccccc2)cc1`, the Ratio in test [1] is 1.3; in test [4] it was 300; in test [5], 234. Moreover, the pIC50 is 8.07 in test [2], 5.82 in test [3] and 8.19 in test [6].
For `C(=C\c1cccnc1)/CN1CCN(CCOC(c2ccccc2)c2ccccc2)CC1`, the Ratio in test [1] turned out to be 1.5; in test [4], 57; in test [5] it was 61. The pIC50 in test [2] is 7.19; in test [3], 5.56; in test [6], 7.36.
In the case of `C(=C\c1ccco1)/CN1CCN(CCOC(c2ccccc2)c2ccccc2)CC1`, the Ratio was 1.9 in test [1], 281 in test [4] and 367 in test [5]. The pIC50 in test [2] is 8.02; in test [3] it was 5.74; in test [6], 8.30.
`Fc1ccc(C(OCCN2CCN(Cc3nc4ccccc4[nH]3)CC2)c2ccc(F)cc2)cc1`: the Ratio was 1.3 in test [1], 40 in test [4] and 17 in test [5]. For the same compound, the pIC50 in test [2] is 7.70; in test [3] it was 6.59; in test [6] it was 7.82.

One may read the pIC50 as the IC50 on a negative log10 scale, so that one unit is a factor of ten. High values mean a small IC50, low ones a large IC50.

Values taken from ChEMBL document CHEMBL1129953, “Heteroaromatic analogs of 1-[2-(diphenylmethoxy)ethyl]- and 1-[2-[bis(4-fluorophenyl)methoxy]ethyl]-4-(3-phenylpropyl)piperazines (GBR 12935 and GBR 12909) as high-affinity dopamine reuptake inhibitors” (J Med Chem, 1997).
